# Hit rate of the full screen: of about 360,000 compounds, about 5,400 (1.5%) were called active. What follows is part of a selection rich in actives, with near analogues and random picks from the rest. A number with no mark means an inactive call.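 How the source made its calls: active means inhibition above a per-plate cutoff, the mean inhibition of test compounds on that plate plus 3 SD (cut at about 49% in these data); inactive means the rest.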
# Biological target: Trace amine-associated receptor 1 (Homo sapiens) (UniProt Q96RJ0)
# Sequence (Q96RJ0 whole entry, looked up): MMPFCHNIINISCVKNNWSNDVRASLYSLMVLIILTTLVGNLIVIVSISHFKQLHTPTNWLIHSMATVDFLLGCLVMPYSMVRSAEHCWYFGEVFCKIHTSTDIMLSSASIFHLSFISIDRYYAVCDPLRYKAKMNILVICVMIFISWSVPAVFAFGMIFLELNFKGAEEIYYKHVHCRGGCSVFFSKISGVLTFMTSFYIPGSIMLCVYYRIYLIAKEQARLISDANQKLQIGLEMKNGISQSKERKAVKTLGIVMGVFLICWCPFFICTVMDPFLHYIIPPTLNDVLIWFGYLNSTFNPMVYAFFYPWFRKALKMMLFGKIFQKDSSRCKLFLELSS
# Assay: blockers of beta-PEA-driven TAAR1 calcium signal – Fluo-8 calcium fluorescence, CHO RD-HGA16 cells, primary screen (AID 624466);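 further: 0% = DMSO plus EC80 beta-PEA response and 100% = DMSO alone without agonist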
# Conditions: CHO RD-HGA16 TAAR1, Fluo-8 calcium fluorescence, antagonist; at 3 µM; stronger effect = higher value
# Method in brief: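 Assay system: CHO-derived RD-HGA16 cells stably expressing human TAAR1 plus Gα16. Timing: 140 s kinetic read after compound, 140 s after agonist. Technique: kinetic Fluo-8 calcium fluorescence measurement. Measure: % inhibition of agonist calcium response.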
row,SMILES,inhibition
1,C[C@@H]1CN([C@@H](C)CO)S(=O)(=O)c2ccc(C#Cc3cccc(F)c3)cc2O[C@H]1CN(C)S(=O)(=O)c1cn(C)cn1,68.3% (active)
2,COC(=O)c1cc(NC(=O)c2cc(C(C)(C)C)nn2Cc2cccc(C)c2)ccc1N1CCOCC1,50.4% (active)
3,COc1ccc(NC(=O)N(C)C[C@@H]2OCCCC[C@@H](C)Oc3ccc(NC(=O)NC4CCCCC4)cc3C(=O)N([C@H](C)CO)C[C@@H]2C)cc1,2.84%
4,CC(=O)c1ccc(N2CCN(C(=O)c3ccc4nc[nH]c4c3)CC2)cc1,-29.8%
5,O=C1NC[C@H](CCCCN2C[C@H](Cc3ccc(O)cc3)N(CC3CCCCC3)C(=O)C2=O)N(CCc2ccccc2)C1=O,7.35%
6,CC(=O)N1CCc2cc(S(=O)(=O)NC3CCCCC3)ccc21,6.97%
7,COc1ccc(C(=O)CCC(=O)Nc2cccnc2)c(OC)c1,-6.73%
8,COc1ccccc1C(=O)Nc1ccc(Nc2ccccc2)cc1,1.01%
9,Cc1ccc2cc(C)c(N3CCC(C)CC3)nc2c1,-22.1%
10,C(#CCN1CCOCC1)CCCN1CCOCC1,-21.3%
11,Cn1cnc2c1c(=O)n(Cc1c(Cl)cccc1Cl)c(=O)n2C,-4.09%
12,Cc1ccc(C(=O)N/C(=C\c2ccc(F)cc2)C(=O)NCCN2CCOCC2)cc1,0.72%
13,CC(C)Oc1cc(F)ccc1-c1cc(C(=O)Nc2cccc(Cl)c2)[nH]n1,42.5%
14,COc1ccc(Cl)cc1NC(=O)CCS(=O)(=O)c1cc2c(cc1C)NC(=O)CO2,63.3% (active)
15,CCN(CC)CCCC(C)n1c2nc(=O)[nH]c(=O)c-2nc2cc(Cl)ccc21 (centres undefined),72% (active)
16,COc1ccccc1C(=O)N1O[C@]23C=C[C@]14C[C@@H](O)CC[C@]4(C)C2CC[C@]1(C)[C@@H]([C@H](C)/C=C/[C@H](C)C(C)C)CC[C@H]13 (some centres undefined),2.31%
17,CCCC(C)NC(=O)C1CCN(C(=O)C2CC(=O)N(c3ccc(C)cc3)C2)CC1 (centres undefined),3.73%
18,O=C(Nc1ccc(S(=O)(=O)N2CCOCC2)cc1)C1CCN(S(=O)(=O)c2ccc(Cl)cc2)CC1,8.67%
19,COc1ccc(NC(=O)COC(=O)Cn2c(C)nc3ccccc32)cc1OC,13.9%
20,COCOCCn1cc(CN2CCS(=O)(=O)N(Cc3ccc(-c4cccc(N(C)C)c4)cc3)C(CC(C)C)C2=O)nn1 (centres undefined),1.52%
21,CS(=O)(=O)N1CCc2cc(C(=O)Nc3ccccc3)ccc21,9.11%
22,CN(C(=O)CN(CCO)CC(=O)N(C)C(C)(C)Cc1ccccc1)C(C)(C)Cc1ccccc1,86.5% (active)
23,Cc1cc(C)n2c(Nc3c(C)cccc3C)c(CCc3ccccc3)nc2n1,5.85%
24,CCCCCCCCN1C(=O)[C@H](CC(=O)NCC23CC4CC(CC(C4)C2)C3)C[C@@]2(C(=O)OC)CCCCC=C12,-15.3%
25,COC(=O)[C@]12C[C@H](CC(=O)NCCC(C)C)C(=O)N(CCc3ccc(OC)c(OC)c3)C1=C[C@H](C(C)(C)C)O[C@@H]2C,-15.9%
26,Cc1ccc(NC(=O)C(=O)NCc2ccc(/C=N/NC(=O)c3c(C)nc4cc(C)ccn34)o2)cc1,-9.86%
27,CCCc1nc2ccccc2n1C(C)C(=O)NC(C)(C)C (centres undefined),-0.35%

row,SMILES,inhibition
1,C=CC[C@@H](CC(=O)N[C@H](CO)Cc1ccccc1)C(=O)N[C@H](C)COC(=O)[C@@H](CC=C)Cc1ccc(F)cc1,38%
2,C[C@H]1[C@H](c2ccccc2)Oc2cc(Br)ccc2S(=O)(=O)N1Cc1cccc(F)c1,0.32%
3,CCc1nnc(NC(=O)CSc2nnnn2-c2cccc(C(C)=O)c2)s1,-22.1%
4,CC(C)(C)C(=O)c1c(N)[nH]c(C(=O)c2ccccc2)c1-c1ccc(F)cc1,2.74%
5,Nc1nonc1-n1nnc(C(=O)N/N=C/C2CCCCC2)c1-c1ccccc1,-20.6%
6,Cc1ccc(NC(=O)c2ccc(CSc3ncnc4nc[nH]c34)cc2)c(C)c1,56.7% (active)
7,Cc1ccc2nc(CN(C)C(=O)[C@@H](Cc3ccccc3)NC(=O)[C@H]3O[C@@H](n4ccc(=O)[nH]c4=O)[C@H](O)[C@@H]3O)[nH]c2c1,-7.68%
8,O=C(NCc1ccc2c(c1)OCO2)c1sccc1Br,-7.07%
9,Nc1c(NCCc2ccccc2)c2ccccc2oc1=O,66.7% (active)
10,CC1(C(=O)Nc2ccc3c(c2)OCCO3)CSCC(=O)N1CCOc1ccccc1 (centres undefined),-7.49%
11,NC(N)=N/N=C/c1ccc(OCc2ccc(Cl)cc2Cl)cc1,73.3% (active)
12,CC(C)N(Cc1ccccc1)C(=O)COC(=O)c1ccccc1SCC(=O)N1CCCC1,64% (active)
13,Cc1cccc(C(=O)Nc2ccc(Oc3cnccn3)cc2)c1,-6.75%
14,COC(=O)[C@]12C[C@H](CC(=O)N3CCN(C(=O)C4CC4)CC3)C(=O)N(Cc3ccc4c(c3)OCO4)C1=C[C@H](C(C)(C)C)O[C@@H]2C,1.35%
15,CC(C)C[C@@H](COCc1ccc(Cl)cc1)N1CCN(C(=O)c2ccc(Cl)cc2Cl)CCC1=O,15.1%
16,COCc1cc(=O)[nH]c(SC)n1,-6.85%
17,Cc1cc(C)c(SCCc2ccncc2)c(C)c1,11.4%
18,COc1ccc(CC(N)c2csc(NC(=O)Cc3ccccc3)n2)cc1 (centres undefined),15.7%
19,O=C(C1=C[C@H](c2ccc(C(F)(F)F)cc2)C[C@H](OCc2ccc(CO)cc2)O1)N1CCN(Cc2ccccc2)CC1,7.66%
20,CN(CCc1ccccn1)C1CCCN(S(=O)(=O)c2ccccc2Cl)C1 (centres undefined),-19.7%
21,CC1Cc2[nH][nH]c(=O)c2C(C2CCCC2)O1 (centres undefined),2.81%
22,CC1(C)OC(=O)C2=C(CC(CCc3ccccc3)OC2c2ccc(Cl)cc2)O1 (centres undefined),18.9%
23,COc1cc(OC)c(-n2cc(-c3ccc(Cl)cc3)[nH]c2=O)cc1Cl,85.5% (active)
24,c1ccc2c(CCN3CCNC[C@H]3Cc3cccc4ccccc34)cccc2c1,23.8%
25,O=C(CSc1nc2[nH]c(=O)[nH]c(=O)c2s1)Nc1cccc(F)c1,-17.1%
26,CCN1CCN(CCNC(=O)c2ccc(/C=C3/Sc4ccccc4N(Cc4cccc(C)c4)C3=O)cc2)CC1,61.5% (active)
27,CSC(=S)N/N=C/c1c[nH]c2ccccc12,88.6% (active)

# Source: PubChem BioAssay AID624466 (The Scripps Research Institute Molecular Screening Center, 2012)
